For data set [1], the species on record is Mus musculus. In words: Lowest dose of compound associated with clinical signs. Format: functional.
The species named for data set [2] is Mus musculus. Briefly: Lowest dose of compound associated with unacceptable clinical signs. The format is functional.
Data set [3] can be described thus: Acute toxicity was determined in mice. The format is organism-based. The conditions noted are these: mouse, in vivo.
Data set [4] concerns Rattus norvegicus. Briefly: Compound was tested for hypotensive activity by measuring the average change in mean arterial blood pressure in mmHg after 24 hr at 0.05 mg/Kg oral dosing of a conscious rat. Format: functional, Artery. The gist of the method: (§1)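 Restrained (towel-wrapped, to raise sympathetic tone) conscious female Sprague-Dawley rats with chronic indwelling aortic cannulas exteriorized at the nape; blood pressure recorded directly by transducer before and 4 and 24 h after oral dosing. Compound suspended in carboxymethylcellulose vehicle, 10 mL/kg; doses 50 to 0.05 mg/kg. Two rats averaged per time point; average change ≥5 mmHg taken as significant (p < 0.05).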

For data set [5], the system named is Rattus norvegicus. Briefly: Compound was tested for hypotensive activity by measuring the average change in mean arterial blood pressure in mmHg after 24 hr at 0.15 mg/Kg oral dosing of a conscious rat. The format is functional, Artery. The gist of the method:
as §1

Data set [6] relates to Rattus norvegicus. In words: Compound was tested for hypotensive activity by measuring the average change in mean arterial blood pressure in mmHg after 24 hr at 0.5 mg/Kg oral dosing of a conscious rat. The format is functional, Artery. The gist of the method:
as §1

The subject of data set [7] is Rattus norvegicus. Briefly: Compound was tested for hypotensive activity by measuring the average change in mean arterial blood pressure in mmHg after 24 hr at 1.5 mg/Kg oral dosing of a conscious rat. Format: functional, Artery. The gist of the method:
as §1

For data set [8], the system named is Rattus norvegicus. In words: Compound was tested for hypotensive activity by measuring the average change in mean arterial blood pressure in mmHg after 24 hr at 15 mg/Kg oral dosing of a conscious rat. Format: functional, Artery. The gist of the method:
as §1

Data set [9] concerns Rattus norvegicus. Briefly: Compound was tested for hypotensive activity by measuring the average change in mean arterial blood pressure in mmHg after 4 hr at 0.05 mg/Kg oral dosing of a conscious rat. The format is functional, Artery. The gist of the method:
as §1

For data set [10], the system named is Rattus norvegicus. In words: Compound was tested for hypotensive activity by measuring the average change in mean arterial blood pressure in mmHg after 4 hr at 0.15 mg/Kg oral dosing of a conscious rat. The format is functional, Artery. The gist of the method:
as §1

Data set [11] concerns Rattus norvegicus. Briefly: Compound was tested for hypotensive activity by measuring the average change in mean arterial blood pressure in mmHg after 4 hr at 0.5 mg/Kg oral dosing of a conscious rat. The format is functional, Artery. The gist of the method: as §1
Data set [12] has as its system Rattus norvegicus. In words: Compound was tested for hypotensive activity by measuring the average change in mean arterial blood pressure in mmHg after 4 hr at 1.5 mg/Kg oral dosing of a conscious rat. Format: functional, Artery. The gist of the method: as §1
Data set [13] relates to Rattus norvegicus. In words: Compound was tested for hypotensive activity by measuring the average change in mean arterial blood pressure in mmHg after 4 hr at 15 mg/Kg oral dosing of a conscious rat. The format is functional, Artery. The gist of the method:
as §1

Some results are limits rather than exact numbers.

For orientation: LD50 means the dose at which mortality reaches 50%. A high value points to a less toxic substance.

Regarding `O=C(c1ccc(Nc2ccnc3cc(C(F)(F)F)ccc23)cc1)N1CCN(S(=O)(=O)c2ccc(F)cc2)CC1` [LOSULAZINE], the Dose in the data set filed under Mus musculus [1] was 100 mg/kg; in the data set filed under Mus musculus [2] it was above 3160 mg/kg. In [3], this compound came in with an LD50 above 3160 mg/kg. The Activity is -2 mmHg in the data set with Rattus norvegicus [4]; -14 mmHg in the data set on Rattus norvegicus [5]; -15 mmHg in the data set with Rattus norvegicus [6]; -21 mmHg in the data set with Rattus norvegicus [7]; -25 mmHg in the data set on Rattus norvegicus [8]; -6 mmHg with Rattus norvegicus [9]. The Activity with Rattus norvegicus [10] was -12 mmHg; with Rattus norvegicus [11] it was -10 mmHg; in the data set on Rattus norvegicus [12], -17 mmHg; with Rattus norvegicus [13], -19 mmHg.

For the origin of these results see ChEMBL document CHEMBL1123201, “7-(Trifluoromethyl)-4-aminoquinoline hypotensives: novel peripheral sympatholytics” (J Med Chem, 1986).
